In the library only some 2.1% were active in any assay of this set; here they are far more common.
Mot1-301 SUMO: SUMOylation pathway inhibition by Mot1-301 growth rescue | S. cerevisiae Mot1-301 growth rescue, ATP luminescence, 38.5C; percent above DMSO median, 100 means doubled | growth rescue, % at 18.8 µM | 320,000 tested, 1% active;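 active means every valid replicate shows activation above 250% relative to neutral control wells; inactive means the rest, any valid replicate at or below 250%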
ARFGAP1 inhibitor: rat ARFGAP1 inhibition; Q62848; Arfgap1-stimulated ARF1 GTP hydrolysis, GDP FP detection; 360,000 tested, 0.26% active; inhibition, % at 16.5 µM;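 active means inhibition above a per-plate limit, mean inhibition of low control wells plus 3 SD, cut at about 25% in these data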
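Replicates: Single well per compound | Assay system: Truncated rat Arfgap1 GAP domain | Control set: No-Arfgap1 wells (100%) versus DMSO full-reaction wells (0%) | Times: Enzyme reaction 120 min at 25 °C after 20 min preincubation | Reagent: Human ARF1(Δ1-17)-GTP substrate | Measured by: Tracer-displacement fluorescence polarization with EDTA stop, 620/688 nm | Measure: Percent inhibition of Arfgap1-stimulated GTP hydrolysis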
C2C12 statin: protects C2C12 myotubes from simvastatin toxicity | rescue of ATP level, % at 7.49 µM | AID 602340 | 330,000 tested, 0.78% active | ATP luminescence, 48 h; scaled: DMSO 0, geranylgeraniol control 100;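 active means mean ATP rescue above about 67%, or every replicate alone reaching that limit, limit read from the data, passing the limit was not always enough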;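 further: myotubes were challenged with 10 µM simvastatin during compound exposure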
APOBEC3A inh: inhibitors of human APOBEC3A DNA deaminase. P31941. recombinant A3A, FAM/TAMRA ssDNA deamination fluorescence. inhibition, % at 20 µM. 330,000 tested, 0.41% active;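 active means at least 40% inhibition at 20 µM here, with at most 30% in a related deaminase screen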
Target sequence (P31941 whole entry, looked up): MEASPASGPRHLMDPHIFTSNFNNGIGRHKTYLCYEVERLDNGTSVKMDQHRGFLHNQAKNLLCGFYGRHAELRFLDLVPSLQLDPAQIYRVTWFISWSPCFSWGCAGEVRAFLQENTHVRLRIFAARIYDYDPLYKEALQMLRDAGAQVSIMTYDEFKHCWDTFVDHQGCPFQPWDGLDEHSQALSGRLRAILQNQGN
A3G deaminase: inhibitors of human APOBEC3G DNA deaminase; AID 493012; inhibition, % at 20 µM; recombinant A3G, ssDNA deamination FAM/TAMRA fluorescence; Q9HC16; 330,000 tested, 0.28% active;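 active means inhibition of at least 40% at 20 µM, with no more than 30% in the related APOBEC3A deaminase screen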
Target sequence (Q9HC16 whole entry, looked up): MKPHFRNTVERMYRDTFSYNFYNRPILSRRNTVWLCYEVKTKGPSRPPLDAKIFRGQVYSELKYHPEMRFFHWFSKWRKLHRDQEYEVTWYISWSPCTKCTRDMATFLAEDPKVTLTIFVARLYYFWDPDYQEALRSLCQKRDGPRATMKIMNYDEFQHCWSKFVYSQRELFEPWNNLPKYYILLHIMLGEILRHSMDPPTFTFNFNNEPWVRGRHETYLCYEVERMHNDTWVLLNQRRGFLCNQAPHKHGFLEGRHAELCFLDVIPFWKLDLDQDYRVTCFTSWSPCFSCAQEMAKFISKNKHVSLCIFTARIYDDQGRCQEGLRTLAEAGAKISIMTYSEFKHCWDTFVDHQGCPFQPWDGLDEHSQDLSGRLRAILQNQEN
ASAP1 inh: blocks human ASAP1-stimulated Arf1 GTP hydrolysis | Q9ULH1 | GDP FP detection | inhibition, % at 16.5 µM | 360,000 tested, 0.19% active | AID 624377; in the data active means inhibition above about 25%
APOBEC3A confirm: confirmation of human APOBEC3A DNA deaminase inhibitors | shares compounds with APOBEC3A inh | recombinant A3A, ssDNA deaminase UDG fluorescence assay | inhibition, % at 20 µM | 1,400 tested, 63% active | AID 493151;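 active means inhibition reaching a set limit, 80% of the first screen's cutoff, at 20 µM in any replicate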
UDG A3A counter: inhibits UDG, flagging false APOBEC3A inhibitors; UDG counterscreen, FAM/TAMRA uracil oligo fluorescence; shares compounds with APOBEC3A inh; inhibition, % at 20 µM; 1,000 tested, under 10 active; call rule not given here
A number is an active result; - = inactive; . = no result shown.

SMILES	Mot1-301 SUMO	ARFGAP1 inhibitor	C2C12 statin	APOBEC3A inh	A3G deaminase	ASAP1 inh	APOBEC3A confirm	UDG A3A counter
COC(=O)\C(C(C)=O)=C(/C=C/C=C/N(C)C)N(C)C	-	-	-	47.4	-	-	35.5	.
COCCOC(=O)c1[nH]c2c(c1C)C(=O)CC(c1ccco1)C2 (centres undefined)	-	-	-	56	-	-	45	-
COc1ccc(-n2c(=O)/c(=C\c3cccs3)s/c2=C(/C#N)C(=O)NCCN2CCOCC2)cc1	-	-	-	-	-	-	.	.
Cc1ccc2c(CC(=O)OCc3cc(=O)n4c(n3)sc3ccccc34)coc2c1	-	-	-	43.8	-	-	-	.
O=C(c1ccc2c(c1)OCO2)N1C[C@H]2[C@@H](c3ccccc31)[C@@H](CO)N2CC1CCCC1	.	.	-	.	.	.	.	.
CCCNc1nc2c(c(=O)[nH]c(=O)n2C)n1CCOc1ccccc1	-	-	-	-	-	-	.	.
Cc1ccc(C)c(NC(=O)CSc2ncnc3nc[nH]c23)c1	-	-	-	47	-	-	31	-
CC(C)NC(=O)N(C)C[C@H]1Oc2c(NC(=O)Nc3cccc4ccccc34)cccc2C(=O)N([C@H](C)CO)C[C@H]1C	.	.	-	.	.	.	.	.
C[C@@H]1CN([C@H](C)CO)S(=O)(=O)c2ccc(-c3ccccc3)cc2O[C@H]1CN(C)Cc1cccc(F)c1	.	.	-	.	.	.	.	.
Cc1ccc(OCc2ccc(C(=O)O)o2)cc1C	-	-	-	-	-	-	.	.
CN(C)C(=O)C[C@@H]1C[C@@H]2c3cc(NC(=O)c4ccc5c(c4)OCO5)ccc3O[C@@H]2[C@@H](CO)O1	.	.	-	.	.	.	.	.
O=C(C[C@@H]1C[C@@H]2c3cc(NC(=O)Nc4ccccc4F)ccc3O[C@@H]2[C@H](CO)O1)NCC(F)(F)F	.	.	-	.	.	.	.	.
CCOc1ccc(S(=O)(=O)N(CC(=O)N/N=C/c2ccc(-c3ccc([N+](=O)[O-])cc3)o2)c2ccccc2)cc1	-	-	-	65.6	-	-	37.3	-
CO[C@H]1CN(C)C(=O)c2cc(NC(=O)Nc3ccc(Cl)cc3)ccc2OC[C@@H](C)N(C(=O)Nc2c(C)noc2C)C[C@@H]1C	.	.	-	.	.	.	.	.
CCOc1ccc(NC(=O)c2cc(C3CC3)nc3c2cnn3C(C)C)cc1OC	-	-	-	51	-	-	-	.
CCN(CC)CCCN=C1N[C@@H](c2cccc(F)c2)C(C(=O)OC)=C(C)N1Cc1ccccc1	-	-	-	46	-	-	82	-
CCCC(=O)Nc1ccc2c(c1)C(=O)N(C)[C@@H]1CC[C@H](CC(=O)NCC(F)(F)F)O[C@@H]1CO2	.	.	-	.	.	.	.	.
CCc1noc(C)c1C(=O)N1CCN(S(=O)(=O)c2ccc(C(C)=O)cc2)CC1	-	-	.	40.0	-	-	-	.
CCCN(C)C[C@H]1OCCCC[C@@H](C)Oc2ccc(N(C)C)cc2C(=O)N([C@H](C)CO)C[C@H]1C	.	.	-	.	.	.	.	.
COc1ccc(CCC(=O)Nc2ccc3c(c2)OCCO3)cc1	-	-	-	-	-	-	.	.
O=C(N/N=C/c1ccncc1)c1cccs1	-	.	-	-	-	.	.	.
Cc1n(C)c2cc(Cl)ccc2[n+]1Cc1ccccc1	-	-	.	78.3	-	-	65.0	-
C[C@H]1CN([C@@H](C)CO)C(=O)c2cccc(NC(=O)Nc3ccc(F)cc3)c2O[C@@H]1CN(C)C(=O)Nc1ccc(F)cc1	.	.	-	.	.	.	.	.
Nn1c(SCC(=O)Nc2ccc3c(c2)OCCO3)nnc1C(F)(F)F	-	-	.	61	-	-	-	.
COc1ccc(CN(C)C[C@H]2Oc3ccc(NS(=O)(=O)c4ccc(C)cc4)cc3C(=O)N([C@H](C)CO)C[C@@H]2C)cc1	.	.	-	.	.	.	.	.
SMILES	Mot1-301 SUMO	ARFGAP1 inhibitor	C2C12 statin	APOBEC3A inh	A3G deaminase	ASAP1 inh	APOBEC3A confirm	UDG A3A counter
C[N+]1(CCCCCCC(=O)/C=N/O)CCCCCC1	-	-	.	42	-	-	61	-
CNC(=O)c1cc(Cl)c(OC)c(OC)c1	-	-	.	56.9	-	-	-	.
COc1ccc(NC(=O)CN2CCN(CC(=O)Nc3ccccc3OC)CC2)c(OC)c1	.	-	-	-	-	-	.	.
C[C@H](CO)N1C[C@H](C)[C@@H](CN(C)Cc2cccc(F)c2)Oc2ncc(C3=CCCC3)cc2C1=O	.	.	-	.	.	.	.	.
Cc1ccc(CSc2ncn(-c3ccccc3)n2)cc1	-	-	-	41	-	-	-	.
Cc1ccc(C(C[N+](=O)[O-])c2c(N)n(C)c(=O)n(C)c2=O)cc1 (centres undefined)	-	-	.	-	-	-	.	.
CCOC(=O)C1CCN(S(=O)(=O)c2ccc3c(c2)CC(=O)N3C)CC1	-	-	-	52	-	-	55	-
CO[C@@H](CN(C)S(=O)(=O)c1cn(C)cn1)[C@H](C)CN(C(=O)Nc1ccc(F)cc1)[C@@H](C)CO	.	.	-	.	.	.	.	.
CC(=O)NNS(=O)(=O)c1ccccc1[N+](=O)[O-]	-	-	.	47	-	-	-	-
Cc1ccc(/C=C2\SC(=S)N(CCCC(=O)Nc3ccccn3)C2=O)cc1	-	-	.	-	-	-	.	.
COCCn1c(C)cc(C(=O)COC(=O)c2cc3c(s2)CCC3)c1C	-	-	.	43	-	-	27	-
O=C(Nc1ccc(S(=O)(=O)N2CCCC2)cc1)C1CC(=O)N(c2ccccc2)C1 (centres undefined)	-	-	-	72	-	-	-	.
Cc1noc(C)c1NC(=O)N(C)C[C@@H]1Oc2c(NC(=O)c3cnccn3)cccc2C(=O)N([C@H](C)CO)C[C@@H]1C	.	.	-	.	.	.	.	.
Cc1nc(SCCOc2ccc(F)cc2)c2ccccc2n1	-	-	.	51	-	-	76	-
CCCNC(=O)N(C)C[C@H]1Oc2ncc(C#CC3CC3)cc2C(=O)N([C@H](C)CO)C[C@@H]1C	.	.	-	.	.	.	.	.
CC[C@@H]1CCCCc2ccccc2[C@H](C(=O)C[C@@H](O)CC(C)=O)OC1=O	-	-	-	-	-	-	.	.
C=CCn1c(SCc2nc3sc(C(=O)O)c(C)c3c(=O)[nH]2)nnc1-c1ccc(C(C)(C)C)cc1	-	-	-	40	-	-	-	-
CN1C(=O)c2cc(NC(=O)C3CCCC3)ccc2OC[C@@H]2O[C@@H](CC(=O)NCC(F)(F)F)CC[C@H]21	.	.	-	.	.	.	.	.
CCCCN(C(=O)c1ccco1)C1CCS(=O)(=O)C1 (centres undefined)	-	-	-	65.0	-	-	-	-
O=C(Nc1ccc(F)cc1F)c1noc2c1CCC2	-	.	.	50	-	.	33	.
C=CCn1c(=O)c(C(=O)Nc2ccc(C)cn2)c(O)c2ccccc21	-	-	-	-	-	-	.	.

Assay outcomes deposited in PubChem BioAssay by several laboratories.
